DTT redox prof – compounds producing H2O2 with reducing agent – biochemical, NIH compound library profiling, artefact control for MLSCN library redox annotation, primary screen; DTT-dependent redox cycling H2O2, phenol red/HRP absorbance; 100% = 100 µM peroxide control, 0% = buffer; AID 878; activation, % at 10 µM; 200,000 tested, 0.03% active;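 active = activation of at least 50% relative to the plate's high and low controls in the primary single-dose screen; inactive = activation below 50%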;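 also: compound incubated with DTT at 0.8 mM final as the reducing agent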
Autophagy mod – autophagy modulation, high-content screen. MEF GFP-LC3 puncta imaging; test concentration mostly 10 µM. 190,000 tested, 0.98% active. AID 463193. calls only at 10 µM (by protocol);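 active = percentage of spot-positive cells more than 3 SD above its plate mean, without a fluorescence outlier flag or 80% toxicity; inconclusive = no clear call, values can overlap the other calls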
Cl transport mod – modulates chloride dependent transport by human KCC2; Q9H2X9; KCC2 cells, thallium flux FluoZin-2 fluorescence; B-score of Tl+ flux slope (higher = more flux/activation; lower = inhibition) at 10 µM; 190,000 tested, 2.2% active; AID 1456;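 active = thallium flux slope and its plate-corrected score both differing from the plate sample mean at a set confidence after two filtering rounds, in either direction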;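 also: slope of fluorescence scaled to starting intensity during 10 to 20 s after thallium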
Dynein transport – blocks dynein driven cargo transport along microtubules; 3617.4 mouse cells, GR-EGFP nuclear translocation imaging; test concentration mostly 20 µM; stimulated with dexamethasone, 1 µM; stronger effect = lower value; z-score, hits read low; 220,000 tested, 0.47% active;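 active = plate z-score of nuclear minus cytoplasmic receptor signal below a set negative limit, without overly bright fluorescence or cell loss, cut at about -3.5 in these data, passing the limit was not always enough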;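 also: z-score of nuclear minus cytoplasmic ring GR-EGFP intensity difference per well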
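Buffer or medium: tet-free medium with charcoal-stripped serum / Also added: dexamethasone agonist, 1.0 µM final, for 30 min / Timing: induction 48 h, compound 1 h, agonist 30 min / Measured by: high-content fluorescence imaging after fixation / Read-out: nuclear-to-cytoplasmic GR-EGFP distribution per well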
ROMK primary – modulators of human ROMK potassium channel; Tet-inducible ROMK, thallium flux fluorescence; actives lie on both sides; B-score at 10 µM; 130,000 tested, 2% active;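 active = signal ratio slope over the read window, or its plate-corrected B-score, at least 3 SD from the plate mean, either direction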;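 also: B-score of the F/F0 ratio slope over 7 to 12 s after thallium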
Target sequence (P48048 whole entry, looked up): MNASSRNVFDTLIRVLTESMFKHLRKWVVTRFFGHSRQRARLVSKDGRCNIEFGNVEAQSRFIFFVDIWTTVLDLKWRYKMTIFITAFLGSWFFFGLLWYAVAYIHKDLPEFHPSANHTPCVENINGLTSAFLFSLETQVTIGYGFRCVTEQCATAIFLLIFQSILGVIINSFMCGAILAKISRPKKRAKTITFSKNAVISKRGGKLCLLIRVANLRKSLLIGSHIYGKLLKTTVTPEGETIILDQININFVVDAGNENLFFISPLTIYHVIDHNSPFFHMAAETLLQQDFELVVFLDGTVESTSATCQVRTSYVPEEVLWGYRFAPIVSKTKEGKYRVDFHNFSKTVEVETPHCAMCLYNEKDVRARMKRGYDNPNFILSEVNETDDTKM
KCC2 secondary – KCC2 (human) modulation, secondary assay; shares compounds with Cl transport mod; HEK293-KCC2, thallium flux, FluoZin2 fluorescence; stronger effect = higher value; normalised thallium flux (F/F0 slope) at 10 µM; 3,700 tested, 15% active;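 active = thallium flux slope above the same plate's solvent-only control mean plus 3 SD; inconclusive = the two replicate wells disagree; inactive = no significant difference from solvent-only control wells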
KCC2 bumet counter – thallium flux persisting under bumetanide in KCC2 cells, counter-screen secondary assay; HEK293-KCC2 + bumetanide/ouabain, thallium flux FluoZin2; stronger effect = higher value; 3,700 tested, 49% active; shares compounds with Cl transport mod; AID 1714; normalized thallium flux at 10 µM;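 active = thallium entry rate above the same plate's blocked-transporter control wells by more than 3 SD; inconclusive = the two repeat wells disagree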;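 also: raw slope of fluorescence over initial fluorescence between 10 and 20 s after thallium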
KCC2 secondary2 – KCC2 (human) modulation, second secondary assay. shares compounds with Cl transport mod. HEK293-KCC2, thallium flux FluoZin2 fluorescence; actives lie on both sides; F/F0 rise rate, 10–20 s post-thallium. normalized thallium flux at 10 µM. 3,700 tested, 23% active. AID 1715;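 active = thallium flux slope more than 3 SD above or below the plate's solvent-only control mean, mostly below; inconclusive = the two repeat wells disagreed; inactive = no significant shift from solvent-only controls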
HEK counter1 – parental HEK flux effect, counter-screen; shares compounds with Cl transport mod; HEK293 parental cells, thallium flux FluoZin2, ouabain; baseline-ratio fluorescence slope, 10–20 s after thallium; thallium flux rate (normalised fluorescence) at 10 µM; 3,700 tested, 46% active; AID 1716;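 active = thallium flux rate significantly above the same plate's solvent-only control wells, beyond their mean plus 3 SD; inconclusive = the two replicate wells gave conflicting results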
KCC2 retest ouab – modulates human KCC2 on retest with ouabain; HEK293-KCC2, thallium flux FluoZin2 fluorescence; bidirectional: low = inhibitor, high = activator; AID 1717; raw Tl+ flux slope (below DMSO = inhibition, above = activation) at 10 µM; 3,700 tested, 48% active; shares compounds with Cl transport mod;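 active = thallium flux slope beyond 3 SD from same-plate DMSO control mean in most replicates, usually higher, sometimes lower; inconclusive = repeat tests gave conflicting results; inactive = no significant difference from controls in most replicates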;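 also: slope of initial-normalized fluorescence between seconds 10 and 20 after thallium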
HEK293 Tl flux2 – counter-screen for KCC2 modulators: effect in parental HEK293 cells. shares compounds with Cl transport mod. thallium flux FluoZin-2 fluorescence slope. thallium flux slope at 10 µM. 3,700 tested, 33% active. AID 1718;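 active = thallium flux slope above the same plate's solvent-control mean plus 3 SD in both duplicate wells; inconclusive = duplicate wells that disagreed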;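 also: run without ouabain in cells lacking the KCC2 cotransporter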
Of the large screens only hits and unclear results are named; the others gave an inactive call (follow-up assays come after a bar, where shown). This is a sample that favours compounds with a hit; in the whole collection about 4.1% have one here.

COc1cccc(NC(=S)NN=C2CCCCCC2)c1	Cl transport mod 39 | KCC2 secondary 0.019 | KCC2 bumet counter 0.1 | KCC2 secondary2 inconclusive | HEK counter1 0.041 | KCC2 retest ouab 0.05 | HEK293 Tl flux2 0.017
COc1cc(/C=C(\C#N)C(=O)NCCc2ccccc2)cc(OC)c1O	Cl transport mod -6.2 | KCC2 secondary inactive | KCC2 bumet counter 4e-05 | KCC2 secondary2 0.02 | HEK counter1 0.0044 | KCC2 retest ouab 0.0091 | HEK293 Tl flux2 inconclusive
CC(=O)c1cccc(NC(=O)COC(=O)COc2c(Cl)cc(Cl)c3ccc(C)nc23)c1	Cl transport mod 4.6 (no result: ROMK primary) | KCC2 secondary inactive | KCC2 bumet counter 0.019 | KCC2 secondary2 inactive | HEK counter1 0.013 | KCC2 retest ouab inactive | HEK293 Tl flux2 0.011
c1ccc(Nc2nc(NCC3CCCO3)c3ccccc3n2)cc1 (stereo unspecified)	none
COc1cccc(C(=O)Nc2cccc3c2ccc2cccn23)c1	none
Cc1ccc(CN(Cc2ccccc2)C(=S)Nc2ccccc2C)o1	none
CCc1nc2c(c(=O)[nH]1)C1(CCCC1)Cc1ccccc1-2	none (no result: Cl transport mod) | KCC2 secondary inactive | KCC2 bumet counter inactive | KCC2 secondary2 inactive | HEK counter1 inactive | KCC2 retest ouab inactive | HEK293 Tl flux2 inactive
CCCNC(=O)COC(=O)/C(C#N)=C/c1cc(C)n(CCC)c1C	none
Cc1ccc(Cn2c(SC(C)C(N)=O)nc3ccccc3c2=O)cc1 (stereo unspecified)	Cl transport mod 8.6 | KCC2 secondary inactive | KCC2 bumet counter 0.022 | KCC2 secondary2 inactive | HEK counter1 0.015 | KCC2 retest ouab 0.03 | HEK293 Tl flux2 0.018
Cc1ccc(C(=O)Nc2nc3ccccc3c(=O)s2)cc1	Cl transport mod 41 | KCC2 secondary 0.027 | KCC2 bumet counter 0.14 | KCC2 secondary2 0.054 | HEK counter1 0.079 | KCC2 retest ouab 0.11 | HEK293 Tl flux2 0.029
CCOC(=O)c1cc2sccc2n1CC(=O)C(C)(C)C	none
COc1ccc(C(=O)Nc2cc(OC)c(Cl)cc2OC)cc1	Cl transport mod -4.51 | KCC2 secondary inactive | KCC2 bumet counter 0.00856 | KCC2 secondary2 inactive | HEK counter1 0.0152 | KCC2 retest ouab inactive | HEK293 Tl flux2 inactive
Cn1c(C(=O)NCCCN2CCc3ccccc3C2)cc2c(=O)n(C)c3ccccc3c21	none (no result: Cl transport mod, ROMK primary) | KCC2 secondary inactive | KCC2 bumet counter inactive | KCC2 secondary2 0.023 | HEK counter1 inactive | KCC2 retest ouab inconclusive | HEK293 Tl flux2 inactive
CNC(=O)C(=O)Nc1nc(C23CC4CC(CC(C4)C2)C3)cs1	Cl transport mod 3.9 | KCC2 secondary inactive | KCC2 bumet counter 0.012 | KCC2 secondary2 inactive | HEK counter1 0.013 | KCC2 retest ouab inconclusive | HEK293 Tl flux2 0.013
COc1ccc(C(=O)N2CCOC2CNC(=O)C(=O)NCc2ccc(Cl)cc2)cc1 (stereo unspecified)	none
Cc1cc(C)c(C#N)c(OCC(=O)c2ccccc2)n1	none | KCC2 secondary inactive | KCC2 bumet counter inactive | KCC2 secondary2 inconclusive | HEK counter1 inactive | KCC2 retest ouab inactive | HEK293 Tl flux2 inactive
CSc1nc2ccc3nc(NC(=O)c4ccc(C)cc4)sc3c2s1	none (no result: ROMK primary)
COc1ccc(CNc2oc(COc3ccccc3Cl)nc2C#N)cc1	none (no result: Cl transport mod)
COC(=O)c1ccc(CSc2ncnc3sc(C)c(C)c23)o1	Cl transport mod 51 | KCC2 secondary 0.011 | KCC2 bumet counter 0.1 | KCC2 secondary2 0.07 | HEK counter1 0.064 | KCC2 retest ouab 0.084 | HEK293 Tl flux2 0.05
